# Experimental data as given in ChEMBL document CHEMBL2157949 (J Med Chem, 2012).
# pIC50, pKi: −log10 of the molar value. The source made the active and inactive calls. The rule behind the calls is not given here.
# System: not listed separately
# Assay: Growth inhibition of Chinese hamster PC43-10 cells expressing reduced folate carrier incubated for 96 hrs by CellTiter-blue cell viability assay
# Format: functional, cell-based
# Details: Cricetulus griseus, PC43-10, 96 h
row,Structure (SMILES),pIC50
1,Nc1nc2[nH]c(CCC#Cc3sccc3C(=O)N[C@@H](CCC(=O)O)C(=O)O)cc2c(=O)[nH]1,< 6.00
2,Nc1nc2[nH]c(CCC#Cc3cscc3C(=O)N[C@@H](CCC(=O)O)C(=O)O)cc2c(=O)[nH]1,< 6.00
3,Nc1nc2[nH]c(CCCCc3csc(C(=O)N[C@@H](CCC(=O)O)C(=O)O)c3)cc2c(=O)[nH]1,< 6.00

# System: R2
# Assay: Growth inhibition of Chinese hamster R2 cells expressing empty vector control incubated for 96 hrs by CellTiter-blue cell viability assay
# Details: Cricetulus griseus, R2, 96 h
row,Structure (SMILES),pIC50
1,Nc1nc2[nH]c(CCC#Cc3sccc3C(=O)N[C@@H](CCC(=O)O)C(=O)O)cc2c(=O)[nH]1,< 6.00
2,Nc1nc2[nH]c(CCC#Cc3cscc3C(=O)N[C@@H](CCC(=O)O)C(=O)O)cc2c(=O)[nH]1,< 6.00
3,Nc1nc2[nH]c(CCCCc3csc(C(=O)N[C@@H](CCC(=O)O)C(=O)O)c3)cc2c(=O)[nH]1,< 6.00

# Biological target: T1, Proton-coupled folate transporter (Homo sapiens, UniProt Q96NT5)
# T1 sequence (Q96NT5 whole entry): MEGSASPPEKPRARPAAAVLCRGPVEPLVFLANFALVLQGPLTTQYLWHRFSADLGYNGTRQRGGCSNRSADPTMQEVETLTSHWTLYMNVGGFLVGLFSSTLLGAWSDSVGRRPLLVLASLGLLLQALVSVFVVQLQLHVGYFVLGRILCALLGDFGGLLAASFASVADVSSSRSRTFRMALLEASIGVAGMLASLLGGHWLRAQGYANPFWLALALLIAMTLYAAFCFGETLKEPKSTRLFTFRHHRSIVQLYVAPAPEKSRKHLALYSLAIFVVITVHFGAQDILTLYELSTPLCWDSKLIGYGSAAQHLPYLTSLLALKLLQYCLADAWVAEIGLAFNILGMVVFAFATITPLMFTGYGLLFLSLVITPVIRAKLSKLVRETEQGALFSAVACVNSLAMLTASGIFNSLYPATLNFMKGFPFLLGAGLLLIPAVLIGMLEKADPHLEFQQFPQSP
# Assay: Inhibition of [3H]MTX transport at human PCFT expressed in Chinese hamster R2 cells at pH 5.5 by Dixon plot
# Format: cell-based
# Details: not given
# In short: (§1)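 R2/hPCFT4 CHO cells grown in spinner flasks, resuspended in HBS at pH 6.8 or MES-buffered saline at pH 5.5. Uptake quenched with ice-cold DPBS and normalized to protein. Mean ± SE, n=4–8.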
row,Structure (SMILES),pKi
1,Nc1nc2[nH]c(CCCCc3csc(C(=O)N[C@@H](CCC(=O)O)C(=O)O)c3)cc2c(=O)[nH]1,6.41

# System: R2
# Assay: Growth inhibition of Chinese hamster R2 cells deficient in reduced folate carrier and human folate receptor alpha incubated for 96 hrs by CellTiter-blue cell viability assay
# Format: cell-based, Cricetulus griseus
# Details: R2, 96 h
row,Structure (SMILES),pIC50
1,Nc1nc2[nH]c(CCC#Cc3sccc3C(=O)N[C@@H](CCC(=O)O)C(=O)O)cc2c(=O)[nH]1,< 6.00
2,Nc1nc2[nH]c(CCC#Cc3cscc3C(=O)N[C@@H](CCC(=O)O)C(=O)O)cc2c(=O)[nH]1,< 6.00
3,Nc1nc2[nH]c(CCCCc3csc(C(=O)N[C@@H](CCC(=O)O)C(=O)O)c3)cc2c(=O)[nH]1,< 6.00

# System: KB
# Assay: Growth inhibition of human KB cells endogenously expressing RFC/FRalpha/PCFT in presence of 50 nM leucovorin incubated for 96 hrs by CellTiter-blue cell viability assay
# Format: functional, cell-based
# Details: not given
# In short: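 KB cells in complete folate-free RPMI 1640 with 10% dialyzed FBS and LCV at 50 nM (versus the standard 2 nM), exposed to a range of antifolate concentrations for up to 96 h. Cell density read by CellTiter-blue fluorescence and normalized to drug-free cells. Representative data from experiments run in duplicate.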
row,Structure (SMILES),pIC50
1,Nc1nc2[nH]c(CCCCc3csc(C(=O)N[C@@H](CCC(=O)O)C(=O)O)c3)cc2c(=O)[nH]1,8.47

# System: not listed separately
# Assay: Growth inhibition of Chinese hamster RT16 cells expressing human folate receptor alpha incubated for 96 hrs in presence of folic acid by CellTiter-blue cell viability assay
# Format: functional, cell-based
# Details: Cricetulus griseus, RT16, 96 h
row,Structure (SMILES),pIC50
1,Nc1nc2[nH]c(CCC#Cc3sccc3C(=O)N[C@@H](CCC(=O)O)C(=O)O)cc2c(=O)[nH]1,< 6.00
2,Nc1nc2[nH]c(CCC#Cc3cscc3C(=O)N[C@@H](CCC(=O)O)C(=O)O)cc2c(=O)[nH]1,< 6.00
3,Nc1nc2[nH]c(CCCCc3csc(C(=O)N[C@@H](CCC(=O)O)C(=O)O)c3)cc2c(=O)[nH]1,< 6.00

# System: KB
# Assay: Inhibition of colony formation of human KB cells endogenously expressing RFC/FRalpha/PCFT incubated for 14 days by methylene blue staining based clonogenicty assay
# Format: functional, cell-based
# Details: 336 h
row,Structure (SMILES),pIC50
1,Nc1nc2[nH]c(CCCCc3csc(C(=O)N[C@@H](CCC(=O)O)C(=O)O)c3)cc2c(=O)[nH]1,9.41

# System: KB
# Assay: Growth inhibition of human KB cells endogenously expressing RFC/FRalpha/PCFT in presence of 10 uM thymidine incubated for 96 hrs by CellTiter-blue cell viability assay
# Format: functional, cell-based
# Details: not given
row,Structure (SMILES),growth inhibition (GI)
1,Nc1nc2[nH]c(CCCCc3csc(C(=O)N[C@@H](CCC(=O)O)C(=O)O)c3)cc2c(=O)[nH]1,Active

# System: KB
# Assay: Growth inhibition of human KB cells endogenously expressing RFC/FRalpha/PCFT in presence of folic acid incubated for 96 hrs by CellTiter-blue cell viability assay
# Format: functional, cell-based
# Details: not given
row,pIC50,Structure (SMILES)
1,< 6.00,Nc1nc2[nH]c(CCC#Cc3sccc3C(=O)N[C@@H](CCC(=O)O)C(=O)O)cc2c(=O)[nH]1
2,< 6.00,Nc1nc2[nH]c(CCC#Cc3cscc3C(=O)N[C@@H](CCC(=O)O)C(=O)O)cc2c(=O)[nH]1

row,Structure (SMILES),pIC50
1,Nc1nc2[nH]c(CCCCc3csc(C(=O)N[C@@H](CCC(=O)O)C(=O)O)c3)cc2c(=O)[nH]1,< 6.00

# System: IGROV-1
# Assay: Growth inhibition of human IGROV1 cells endogenously expressing RFC/FRalpha/PCFT in presence of folic acid incubated for 96 hrs by CellTiter-blue cell viability assay
# Format: functional, cell-based
# Details: IGROV-1, 96 h
row,Structure (SMILES),pIC50
1,Nc1nc2[nH]c(CCCCc3csc(C(=O)N[C@@H](CCC(=O)O)C(=O)O)c3)cc2c(=O)[nH]1,< 6.00

# System: not listed separately
# Assay: Growth inhibition of Chinese hamster RT16 cells expressing human folate receptor alpha incubated for 96 hrs by CellTiter-blue cell viability assay
# Format: functional, cell-based
# Details: Cricetulus griseus, RT16, 96 h
row,Structure (SMILES),pIC50
1,Nc1nc2[nH]c(CCC#Cc3sccc3C(=O)N[C@@H](CCC(=O)O)C(=O)O)cc2c(=O)[nH]1,< 6.00
2,Nc1nc2[nH]c(CCC#Cc3cscc3C(=O)N[C@@H](CCC(=O)O)C(=O)O)cc2c(=O)[nH]1,< 6.00
3,Nc1nc2[nH]c(CCCCc3csc(C(=O)N[C@@H](CCC(=O)O)C(=O)O)c3)cc2c(=O)[nH]1,8.60

# System: IGROV-1
# Assay: Growth inhibition of human IGROV1 cells endogenously expressing RFC/FRalpha/PCFT in presence of 10 uM thymidine incubated for 96 hrs by CellTiter-blue cell viability assay
# Format: functional, cell-based
# Details: not given
row,Structure (SMILES),growth inhibition (GI)
1,Nc1nc2[nH]c(CCCCc3csc(C(=O)N[C@@H](CCC(=O)O)C(=O)O)c3)cc2c(=O)[nH]1,Active

# System: R2
# Assay: Growth inhibition of Chinese hamster R2 cells expressing human PCFT incubated for 96 hrs by CellTiter-blue cell viability assay
# Format: functional, cell-based, Cricetulus griseus
# Details: R2, 96 h
# In short: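 R2/hPCFT4 CHO cells maintained beforehand in folate-free RPMI 1640 with dialyzed FBS, 25 nM LCV and G418. Assay: ~2500–5000 cells/well in folate-free RPMI 1640 (pH 7.2) with 25 nM LCV, 10% dialyzed FBS, antibiotics and L-glutamine, over a range of drug concentrations.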
row,Structure (SMILES),pIC50
1,Nc1nc2[nH]c(CCC#Cc3sccc3C(=O)N[C@@H](CCC(=O)O)C(=O)O)cc2c(=O)[nH]1,< 6.00
2,Nc1nc2[nH]c(CCC#Cc3cscc3C(=O)N[C@@H](CCC(=O)O)C(=O)O)cc2c(=O)[nH]1,< 6.00
3,Nc1nc2[nH]c(CCCCc3csc(C(=O)N[C@@H](CCC(=O)O)C(=O)O)c3)cc2c(=O)[nH]1,7.38

# System: IGROV-1
# Assay: Growth inhibition of human IGROV1 cells endogenously expressing RFC/FRalpha/PCFT in presence of 60 uM adenosine incubated for 96 hrs by CellTiter-blue cell viability assay
# Format: functional, cell-based
# Details: not given
row,Structure (SMILES),growth inhibition (GI)
1,Nc1nc2[nH]c(CCCCc3csc(C(=O)N[C@@H](CCC(=O)O)C(=O)O)c3)cc2c(=O)[nH]1,inactive

# System: KB
# Assay: Growth inhibition of human KB cells endogenously expressing RFC/FRalpha/PCFT incubated for 96 hrs by CellTiter-blue cell viability assay
# Format: functional, cell-based
# Details: not given
row,pIC50,Structure (SMILES)
1,< 6.00,Nc1nc2[nH]c(CCC#Cc3sccc3C(=O)N[C@@H](CCC(=O)O)C(=O)O)cc2c(=O)[nH]1
2,< 6.00,Nc1nc2[nH]c(CCC#Cc3cscc3C(=O)N[C@@H](CCC(=O)O)C(=O)O)cc2c(=O)[nH]1

row,Structure (SMILES),pIC50
1,Nc1nc2[nH]c(CCCCc3csc(C(=O)N[C@@H](CCC(=O)O)C(=O)O)c3)cc2c(=O)[nH]1,9.77

# System: KB
# Assay: Growth inhibition of human KB cells endogenously expressing RFC/FRalpha/PCFT in presence of 320 uM 5-amino-4-imidazolecarboxamide incubated for 96 hrs by CellTiter-blue cell viability assay
# Format: functional, cell-based
# Details: not given
row,Structure (SMILES),growth inhibition (GI)
1,Nc1nc2[nH]c(CCCCc3csc(C(=O)N[C@@H](CCC(=O)O)C(=O)O)c3)cc2c(=O)[nH]1,inactive

# System: IGROV-1
# Assay: Growth inhibition of human IGROV1 cells endogenously expressing RFC/FRalpha/PCFT incubated for 96 hrs by CellTiter-blue cell viability assay
# Format: functional, cell-based
# Details: IGROV-1, 96 h
row,Structure (SMILES),pIC50
1,Nc1nc2[nH]c(CCCCc3csc(C(=O)N[C@@H](CCC(=O)O)C(=O)O)c3)cc2c(=O)[nH]1,9.32

# Biological target: Folate receptor alpha (Homo sapiens) (UniProt P15328)
# Assay: not given
# Format: cell-based
# Details: CHO
# Chain of Folate receptor alpha (Homo sapiens) (P15328 25-234 limits assumed): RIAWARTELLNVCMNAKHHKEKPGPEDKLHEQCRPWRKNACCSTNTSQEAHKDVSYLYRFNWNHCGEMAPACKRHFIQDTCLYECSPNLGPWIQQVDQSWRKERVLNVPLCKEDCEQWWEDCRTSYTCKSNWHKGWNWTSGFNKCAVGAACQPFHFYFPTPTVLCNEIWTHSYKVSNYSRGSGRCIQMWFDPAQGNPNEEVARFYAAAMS
row,Structure (SMILES),relative binding affinity (RBA)
1,Nc1nc2[nH]c(CCCCc3csc(C(=O)N[C@@H](CCC(=O)O)C(=O)O)c3)cc2c(=O)[nH]1,> 1

# System: KB
# Assay: Growth inhibition of human KB cells endogenously expressing RFC/FRalpha/PCFT in presence of 60 uM adenosine incubated for 96 hrs by CellTiter-blue cell viability assay
# Format: functional, cell-based
# Details: not given
row,Structure (SMILES),growth inhibition (GI)
1,Nc1nc2[nH]c(CCCCc3csc(C(=O)N[C@@H](CCC(=O)O)C(=O)O)c3)cc2c(=O)[nH]1,inactive

# System: IGROV-1
# Assay: Growth inhibition of human IGROV1 cells endogenously expressing RFC/FRalpha/PCFT in presence of 320 uM 5-amino-4-imidazolecarboxamide incubated for 96 hrs by CellTiter-blue cell viability assay
# Format: functional, cell-based
# Details: not given
row,Structure (SMILES),growth inhibition (GI)
1,Nc1nc2[nH]c(CCCCc3csc(C(=O)N[C@@H](CCC(=O)O)C(=O)O)c3)cc2c(=O)[nH]1,inactive

# Biological target: T1, Proton-coupled folate transporter
# Assay: Inhibition of [3H]MTX transport at human PCFT expressed in Chinese hamster R2 cells at pH 6.8 by Dixon plot
# Format: cell-based
# Details: not given
# In short: as §1
row,Structure (SMILES),pKi
1,Nc1nc2[nH]c(CCCCc3csc(C(=O)N[C@@H](CCC(=O)O)C(=O)O)c3)cc2c(=O)[nH]1,4.55
